Compound activity from PubChem.
In the library only some 3.6% were active in any assay of this set; here they are far more common.
ATG4B inhibitor: inhibitors of human ATG4B cysteine protease. actives 0.51% (n = 340,000). Q9Y4P1. inhibition, % at 8.33 µM. ATG4B cleavage of LC3-PLA2, NBD-HPC fluorescence, 1 h; in the data active means inhibition above about 40%
NadD inh: blocks S. aureus nicotinate mononucleotide adenylyltransferase | inhibition, % at 20 µM | actives 0.78% (n = 360,000) | purified NadD enzyme, colorimetric absorbance read-out; in the data active means inhibition above about 26%
SENP1 inh: blocks the human SENP1 SUMO protease catalytic domain | Q9P0U3 | recombinant SENP1 catalytic domain, CyPet-SUMO1-YPet FRET cleavage | inhibition, % at 10 µM | actives 0.21% (n = 360,000) | AID 624204;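 active means inhibition at least 30% at 10 µM, raw YFP signal under a set limit, fluorescence ratio 0.5 to 1.5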
Target sequence (Q9P0U3 419-644 limits assumed): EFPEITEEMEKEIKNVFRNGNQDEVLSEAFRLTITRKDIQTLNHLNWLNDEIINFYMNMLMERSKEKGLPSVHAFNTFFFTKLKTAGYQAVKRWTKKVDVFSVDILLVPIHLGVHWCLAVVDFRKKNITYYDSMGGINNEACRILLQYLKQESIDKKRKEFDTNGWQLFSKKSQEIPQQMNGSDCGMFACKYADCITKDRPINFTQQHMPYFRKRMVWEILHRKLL
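Test system: human SENP1 catalytic domain; medium: Tris pH 8 buffer plus EDTA, NaCl, BME, BSA, NP40, catalase; incubation: 50 min reaction at room temperature; technique: FRET, CFP and YFP emission; controls: no-enzyme low control and enzyme-plus-DMSO high control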
GRIN3A LBD mod: NR3A (human) ligand-binding domain modulation; actives 2.5% (n = 340,000); Tm shift relative to glycine control, % at 25 µM; NR3A LBD differential scanning fluorimetry, Tm shift; 0% = protein alone, 100% = glycine-bound protein; AID 1259313;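 active means melting temperature shift of at least 10% of the positive control shift, at one fixed dose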
UCH37 inh: blocks the human deubiquitinase UCH37. Q9Y5K5. purified proteasome/UCH37, Ub-AMC cleavage fluorescence. inhibition, % (concentration not given with the values). actives 0.33% (n = 330,000). AID 588478;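 active means mean inhibition over replicate wells above about 20%, limit read from the data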
Target sequence (Q9Y5K5 whole entry, looked up): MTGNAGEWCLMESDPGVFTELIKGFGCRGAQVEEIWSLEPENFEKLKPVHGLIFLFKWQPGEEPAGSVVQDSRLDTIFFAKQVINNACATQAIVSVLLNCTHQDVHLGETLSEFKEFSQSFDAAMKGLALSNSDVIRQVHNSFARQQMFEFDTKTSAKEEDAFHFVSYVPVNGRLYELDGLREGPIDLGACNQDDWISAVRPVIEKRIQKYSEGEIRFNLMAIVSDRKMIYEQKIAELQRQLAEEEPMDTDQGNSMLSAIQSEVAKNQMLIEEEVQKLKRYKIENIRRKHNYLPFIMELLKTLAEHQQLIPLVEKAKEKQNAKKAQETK
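system = Proteasome-associated human UCH37 deubiquitinase | amount = 0.15 nM proteasome as dispensed | medium = pH 7.4 Tris-HCl (50 mM) with ovalbumin, ATP-MgCl2, DTT | incubation = 30 min preincubation with enzyme, 25 min cleavage at room temperature | detection = AMC fluorescence 355/460 nm | read-out basis = percent inhibition | controls = no-proteasome and no-compound wells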
NadD conf: confirmation of Staphylococcus aureus NadD inhibitors; shares compounds with NadD inh; purified S. aureus NadD, colorimetric enzyme assay; inhibition, % at 20 µM; actives 13% (n = 2,000); AID 624309; in the data active means inhibition mostly above about 42%, no sharp cut-off; inactive means mostly below about 42%
A number is an active result; - = inactive; . = no result given.

SMILES	ATG4B inhibitor	NadD inh	SENP1 inh	GRIN3A LBD mod	UCH37 inh	NadD conf
C[C@@H](NC(=O)c1[nH]cnc1C(=O)Nc1ccc(Cl)cc1)c1ccccc1	-	-	-	-	-	.
O=C1NC[C@H](Cc2ccccc2)N(C[C@@H]2CCCN2C[C@H](Cc2ccccc2)N2C[C@H](Cc3ccc(O)cc3)N(CCc3ccccc3)C(=O)C2=O)C1=O	.	44	-	.	.	49
Cn1cccc1Cc1nnc(SCC(=O)Nc2cccc(Cl)c2)n1-c1ccc(F)cc1	-	-	-	-	-	.
O=C1CC(c2ccccc2)CC2=C1C1(CCCC1)N=C(Nc1nc3ccccc3o1)N2 (configuration not stated)	.	-	-	.	.	.
Cc1ccc(-c2c(C(=O)NN=Cc3sccc3C)nnn2-c2nonc2N)cc1	.	.	.	.	-	.
CC(C)C[C@@H](CN1CCCC1CN1C(=S)NC[C@@H]1Cc1ccc(O)cc1)N1C[C@H](Cc2ccc(O)cc2)N(CCc2ccccc2)C1=S (some centres not stated)	.	42	-	24	.	-
CCOc1cc(C=Nn2c(C)nnc2C)ccc1O	.	.	.	.	-	.
C=CCOc1ccc(C2/C(=C(\O)c3ccc4c(c3)OCCO4)C(=O)C(=O)N2CCCN2CCOCC2)cc1 (configuration not stated)	-	44	-	-	-	-
O=C(/C=C/c1ccco1)N1CCC(Cc2ccccc2)CC1	-	34	-	-	-	-
O=C1C(Cc2ccccc2)Nc2ncnc(N3CCN(c4ccccc4)CC3)c2N1Cc1ccc(Cl)cc1 (configuration not stated)	-	41	-	-	-	-
C[C@H](CO)N1C[C@H](C)[C@@H](CN(C)S(=O)(=O)c2ccc(F)cc2)Oc2c(NC(=O)CCC(F)(F)F)cccc2C1=O	-	-	-	-	-	.
O=C(NC(=S)Nn1cnc2c(cnn2-c2ccccc2)c1=O)c1ccc(Oc2ccccc2)cc1	-	42	-	-	-	-
O=C(Nc1ccc(N2CCCC2)cc1)c1ccccc1[N+](=O)[O-]	-	27	-	-	-	-
CCOc1cc(/C=N\Nc2ccc([N+](=O)[O-])cc2)ccc1OCC(=O)Nc1ccc(C)c(C)c1	-	44	-	15	.	-
S=c1[nH]nc(-c2cccnc2)n1N=C/C=C/c1ccccc1	.	.	.	.	-	.
O=C(Nc1scc(-c2ccccc2)c1C(=O)O)c1ccccc1F	-	-	-	-	-	.
Cc1cccc(C)c1-n1nnnc1C(c1ccnc2ccccc12)N(Cc1ccccc1)Cc1ccccc1 (configuration not stated)	.	32	-	.	.	-
Cc1nc2ccc(NC(=O)c3cc(S(=O)(=O)N4CCOCC4)ccc3C)cc2s1	-	-	-	-	-	.
O=[N+]([O-])c1cccc(S(=O)(=O)NCCc2ccccc2)c1	-	-	-	-	-	.
Cc1cc2cc(CN(Cc3cccs3)C(c3nnnn3C(C)(C)C)C(C)C)c3nnnn3c2cc1C (configuration not stated)	-	31	-	-	-	-
CCn1nnnc1SCC(=O)NCc1ccc2c(c1)OCO2	-	-	-	-	-	.
COc1ccc(C)cc1-n1nnnc1SC/C(O)=C(\C#N)c1nc2ccccc2[nH]1	-	-	-	-	.	.
Cc1nc(C)c(NC(=O)N2CCc3ccccc32)cc1NC(=O)N1CCc2ccccc21	-	-	-	-	-	.
O=C(Cc1cccc2ccccc12)Nc1ccc(-c2cc3ccccc3oc2=O)cc1	-	32	-	-	-	-
Nc1nonc1-n1nnc(C(=O)NN=Cc2cccc(F)c2)c1-c1ccc2c(c1)OCO2	.	.	.	.	-	.
SMILES	ATG4B inhibitor	NadD inh	SENP1 inh	GRIN3A LBD mod	UCH37 inh	NadD conf
O=[N+]([O-])c1cc(S(=O)(=O)Nc2ccc(Cl)cc2)ccc1N/N=C/c1ccncc1	-	47	-	12	.	-
CCCn1c(C(C)Nc2nc(-c3ccc(Cl)c([N+](=O)[O-])c3)cs2)nc2cc(Cl)c(N3CCCCC3)cc21 (configuration not stated)	-	33	-	-	-	-
COc1ccc(C(C)=NNc2ccc(C(=O)O)cc2)c(OC)c1	.	.	.	.	-	.
COc1cccc(OCCn2c(C)c(C=Nn3cnnc3)c3ccccc32)c1	.	.	.	.	-	.
Cc1ccc(-n2c(O)c(/C=N/Nc3ccc(S(=O)(=O)N4CCOCC4)cc3[N+](=O)[O-])c3ccccc3c2=O)c(C)c1	-	43	-	-	-	-
COc1ccc(Cc2c(C3CCCCC3)nc3c(Cl)cc(C(F)(F)F)cn23)c(C)c1	.	31	-	.	.	-
Oc1c(Br)cc(Br)cc1C=NN1CCN(Cc2ccccc2)CC1	.	.	.	.	-	.
N=c1c(S(=O)(=O)c2ccc(Br)cc2)cc2c(=O)n3ccccc3nc2n1Cc1ccccc1	-	32	-	-	-	-
CCCOC(=O)c1ccc(Oc2c(-c3ccc(O)cc3O)n[nH]c2C)cc1	-	-	-	.	-	.
COc1cc([N+](=O)[O-])ccc1-c1ccc(/C=N\n2cnnc2)o1	-	-	-	-	.	.
COc1ccc(/C=N\NS(=O)(=O)c2ccc(Br)cc2)cc1COc1ccccc1[N+](=O)[O-]	-	46	-	25	.	-
O=C(CN1CC(c2ccccc2)CC1=O)NN=Cc1cc(Br)ccc1O (configuration not stated)	.	.	.	.	-	.
CCOc1ccc(N2C(=O)/C(=C\c3ccc(OC)c(O)c3)S(=O)(=O)C2c2cccc([N+](=O)[O-])c2)cc1 (configuration not stated)	-	34	-	-	-	-
Cc1ccc(C(=O)N2CCN(C3c4cccc5cccc(c45)C3NS(=O)(=O)c3ccccc3)CC2)cc1 (configuration not stated)	-	36	-	-	-	-
Cc1ccc(Cn2c(N)c(S(=O)(=O)c3cccs3)c3nc4ccccc4nc32)cc1	-	32	-	-	-	-
O=C(Nc1c2c(nn1-c1ccc(F)cc1)CSC2)c1ccc(S(=O)(=O)N2CCOCC2)cc1	-	42	-	-	-	-
O=C(NN=Cc1ccc(F)c(F)c1)c1cccc(S(=O)(=O)N2CCCCC2)c1	.	.	.	.	-	.
CCOc1cc(C(=O)NCC(=O)NN=Cc2sccc2C)cc(OCC)c1OCC	.	.	.	.	-	.
Clc1ccc(-c2ccc(-c3nn4c(-c5ccco5)nnc4s3)o2)cc1	-	35	-	-	-	-
COc1ccccc1NC(=O)c1sc2ncn(CC(=O)Nc3ccccc3)c(=O)c2c1C	-	30	-	-	-	-
COc1cc(C=NNc2nc(Nc3ccccc3)nc(N3CCCCC3)n2)ccc1OCC(=O)O	.	.	.	.	-	.
CC[C@H](C)/C=C(C)/C=C/C(=O)Cc1cc(O)c(C)c(O)c1C=O	-	33	-	-	-	-
O=C(COC(=O)c1ccc([N+](=O)[O-])s1)NC(c1ccccc1)c1ccccc1	-	-	-	-	-	.
O=C1Nc2ccccc2N(C(=O)c2ccc(-c3ccccc3)cc2)C1c1nc2ccccc2[nH]1 (configuration not stated)	.	31	-	.	.	-
N=c1c(S(=O)(=O)c2ccc(Cl)cc2)cc2c(=O)n3ccccc3nc2n1Cc1ccco1	-	43	-	-	.	-
CC1Nc2ncnc(N3CCc4ccccc4C3)c2N(Cc2ccc(Cl)cc2)C1=O (configuration not stated)	-	43	-	-	-	-
O=c1cc(/N=C/c2coc3c(ccc4ccccc43)c2=O)[nH]c(=S)[nH]1	-	65	-	-	.	-
Cc1ccccc1N(CC(=O)NN=Cc1cc(Br)c(C)o1)S(C)(=O)=O	.	.	.	.	-	.
